Source: the EternaBench riboswitch data

Test system: MS2 coat protein
Assay: apparent Kd, MS2 coat protein; higher = weaker binding; RNA-MaP array; FMN 200 µM where present
Procedure, shortened: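 The titrant was SNAP-549-labelled MS2 coat protein, run from 0.7 or 1.5 nM in doubling steps to 3 µM. It was applied to designs transcribed by stalled E. coli RNA polymerase on Illumina sequencing-chip clusters, without ligand first and then with constant ligand, in 100 mM Tris-HCl pH 7.5, 80 mM KCl, 4 mM MgCl2, BSA, DTT, yeast tRNA and Tween-20. The apparent Kd is the median of filtered per-cluster binding-curve fits, with green signal normalised to red-channel RNA signal and control-cluster median Fmax.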

[1] = designed as: ON switch for flavin mononucleotide, no ligand
[2] = ligand present: flavin mononucleotide, designed as: ON switch for flavin mononucleotide
[3] = designed as: OFF switch for flavin mononucleotide, no ligand
[4] = ligand present: flavin mononucleotide, designed as: OFF switch for flavin mononucleotide

Row | Sequence | apparent Kd [1] [nM] | apparent Kd [2] [nM] | apparent Kd [3] [nM] | apparent Kd [4] [nM]
1 | UGGUACAUCGGAGGAUAUCAUGUAUAUACAUGAGGAUCACCCAUGUCGUACGAGAGUACGGAGAUUGAGAAGGCCGAUGUACCU | 39.4 | 15.3 |  | 
2 | UGGUACAUCGGAGGAUAUCGUGUGUAAACAUGAGGAUCACCCAUGUCGUACGAGAGUACGGAGAUCGAGAAGGCCGAUGUACCU | 16.4 | 15.1 |  | 
3 | UGGUACAUGAGGAUCACCCAUGUAAGAGCCCUCAUGCGAUGUAGAAGGAUUAUGCGAGUAGUGCAAUAGGAUAUACAUGAGUUU |  |  | 216 | 163
4 | UGGUACAUGGGAGGAUAUGGGAAGAUACAUGAGGAUCACCCAUGUUUAAGAAUGCCGAGAGGCAACUAGAAGGCCCAUGUACCU | 1090 | 45.8 |  | 
5 | UGGUACAUGGGAGGAUAUGGGACAUGAGGAUCACCCAUGUGAAAAUUAAAUAUGCCGAGAGGCAACUAGAAGGCCCAUGUACCU | 29.9 | 14.9 |  | 
6 | UGGUACAUGGGAGGAUAUGGGUUGAUAACAUGAGGAUCACCCAUGUUAAAUAAGCCGAGAGGCUACCAGAAGGCCCAUGUACCU | 7.29 | 4.99 |  | 
7 | UGGUACAUGGGAGGAUAUGGGUUGAUAACAUGAGGAUCACCCAUGUUAAAUAUGCCUCAUGGCAACUAGAAGGCCCAUGUACCU | 463 | 95.1 |  | 
8 | UGGUACAUGGGAGGAUAUGGGUUGAUAACAUGAGGAUCACCCAUGUUAAAUUUUGCCGAAAGGCACUAGAAGGCCCAUGUACCU | 1130 | 142 |  | 
9 | UGGUACUAGGGAGGAUAUGGGAAGAUACAUGAGGAUCACCCAUGUUUAAGAAUGCCGAGAGACAACUAGAAGGCCCUAGUACCU | 240 | 22.2 |  | 
10 | UGGUACUAGGGAGGAUAUGGGAAGAUACAUGAGGAUCACCCAUGUUUAAGAAUGCCGAGAGGCAACUAGAAGGCCCUAGUACCA | 529 | 19.2 |  | 
11 | UGGUACUAGGGAGGAUAUGGGAAGAUACAUGAGGAUCACCCAUGUUUAAGAAUGCCGAGAGGCAACUAGAAGGCCGUAGUACCU | 466 | 20.3 |  | 
12 | UGGUACUAGGGAGGAUAUGGGAAGAUACAUGAGGAUCACCCAUGUUUAAGAAUGCCGAGAGGCAGCUAGAAGGCCCUAGUACCU | 675 | 24.7 |  | 
13 | UGGUACUAGGGAGGAUAUGGGAAGAUACAUGAGGAUCACCCAUGUUUAAGAAUGCCGAGAGGCAUCUAGAAGGCCCUAGUACCU | 877 | 115 |  | 
14 | UGGUACUAGGGAGGAUAUGGGAAGAUACAUGAGGAUCACCCAUGUUUAAGAAUGCCGAGUGGCAACUAGAAGGCCCUAGUACCU | 478 | 20.5 |  | 
15 | UGGUACUAGGGAGGAUAUGGGAAGAUACAUGAGGAUCACCCAUGUUUAAGACUGCCGAGAGGCAACUAGAAGGCCCUAGUACCU | 624 | 27.4 |  | 
16 | UGGUACUAGGGAGGAUAUGGGAAGUUACAUGAGGAUCACCCAUGUUUAAGAAUGCCGAGAGGCAACUAGAAGGCCCUAGUACCU | 31.6 | 6.24 |  | 
17 | UGGUCACAUGAGGAUCACCCAUGUCAGGAUAUCUACAUUGAAGCCUCGGCUUCAAUGUAGAGAAGGGAUAUAAU |  |  | 65.5 | 148
18 | UGGUCAUCAUCAGGAUAUUAACAUGGGCUACAUUAAGAAGGGAUAGUGAGAUAGGAACUGAAACAUGAGGAUCACCCAUGUUGU | 96.9 | 44.2 |  | 
19 | UGGUCCCAGCGUUUGCUGGCCGCUCCAGAAGGCGAUCCAACAUGAGGAUCACCCAUGUCACCGAUCGAGGAUAUGGUUAAGGAU | 242 | 25.4 |  | 
20 | UGGUGAAAUGUAGGAUAUGGAAAUAAAUUUUAACCAGAAGGACAUGAGGAUCACCCAUGUGAUAGAGAAUUAAUAAUAUCUCCU |  |  | 18.6 | 29.9
21 | UGGUGAAUUGAGAAGGGAACAGAUGUAGCUCCACAUGAGGAUCACCCAUGUUCAGGAUAUCAGUGCCCGACCUUGAGCGGUCGC |  |  | 7.92 | 11.8
22 | UGGUGCGAGCUAUCGCAUGACUGGGAGGAUAUGACAUGAGGAUCACCCAUGUGGGAUCUAAAUUGUCAGAAGGCUCGAUCUGGG |  |  | 346 | 102
